Laboratory results reported in ChEMBL document CHEMBL3112531, “Synthesis and evaluation of 4-(2-pyrimidinylamino) benzamides inhibitors of hedgehog signaling pathway” (Bioorg Med Chem Lett, 2014).
Each block holds one molecule with its values, some of them ahead of it.

Key:
[1] = (§1) Mean residence time (0 to t) in Sprague-Dawley rat at 1 mg/kg, iv; assay type: ADME, organism-based; parameters: dose 1 mg/kg, route intravenous; conditions: Sprague-Dawley, in vivo
In short: (§2)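 SD rats given a single 1 mg/kg iv dose in 5% DMA + 5% Tween-80. Plasma concentration–time data were analysed by a noncompartmental approach.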

[2] = Cmax in Sprague-Dawley rat at 5 mg/kg, po; assay type: ADME, organism-based; parameters: dose 5 mg/kg, route oral; conditions: in vivo
In short: (§3)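 SD rats dosed orally at 5 mg/kg in 0.5% HPMC + 0.3% Tween-80 (pH 2.8). Blood samples (n = 3) were centrifuged at 4000 rpm for 5 min at 4 °C. Plasma concentration–time data were analysed noncompartmentally.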

[3] = Clearance in Sprague-Dawley rat at 5 mg/kg, po; assay type: ADME, organism-based; parameters: dose 5 mg/kg, route oral; conditions: in vivo; in short: as §3
[4] = AUC in Sprague-Dawley rat at 1 mg/kg, iv; assay type: ADME, organism-based; parameters: dose 1 mg/kg, route intravenous; conditions: plasma; in short: as §2
[5] = Half life in Sprague-Dawley rat at 1 mg/kg, iv; assay type: ADME, organism-based; parameters: dose 1 mg/kg, route intravenous; conditions: in vivo; in short: as §2
[6] = AUC in Sprague-Dawley rat at 5 mg/kg, po; assay type: ADME, organism-based; parameters: dose 5 mg/kg, route oral; conditions: plasma; in short: as §3
[7] = (§4) Volume of distribution at steady state in Sprague-Dawley rat at 1 mg/kg, iv; assay type: ADME, organism-based; parameters: dose 1 mg/kg, route intravenous; conditions: Sprague-Dawley, in vivo, read-out: Vdss; in short: as §2
[8] = Mean residence time (0 to t) in Sprague-Dawley rat at 5 mg/kg, po; assay type: ADME, organism-based; parameters: dose 5 mg/kg, route oral; conditions: in vivo; in short: as §3
[9] = Cmax in Sprague-Dawley rat at 1 mg/kg, iv; assay type: ADME, organism-based; parameters: dose 1 mg/kg, route intravenous; conditions: in vivo; in short: as §2
[10] = Oral bioavailability in Sprague-Dawley rat at 5 mg/kg; assay type: ADME, organism-based; conditions: in vivo
In short: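 Oral dosing of SD rats at 5 mg/kg in 0.5% HPMC + 0.3% Tween-80 (pH 2.8), with blood samples n = 3, alongside iv dosing at 1 mg/kg in 5% DMA + 5% Tween-80. Plasma concentration–time data were analysed noncompartmentally.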

[11] = Clearance in Sprague-Dawley rat at 1 mg/kg, iv; assay type: ADME, organism-based; parameters: dose 1 mg/kg, route intravenous; conditions: in vivo; in short: as §2
[12] = test system: Rattus norvegicus; test: Volume of distribution at steady state in Sprague-Dawley rat at 5 mg/kg, po; assay type: ADME, organism-based; parameters: dose 5 mg/kg, route oral; conditions: in vivo; in short: as §3
[13] = Inhibition of hedgehog signaling pathway in mouse NIH/3T3 cells by Gli1-luciferase reporter gene assay; assay type: cell-based; conditions: NIH3T3
[14] = Half life in Sprague-Dawley rat at 5 mg/kg, po; assay type: ADME, organism-based; parameters: dose 5 mg/kg, route oral; conditions: in vivo; in short: as §3
[15] = test system: Rattus norvegicus; test: as §1; assay type: ADME, organism-based; parameters: dose 1 mg/kg, route intravenous; conditions: in vivo; in short: as §2
[16] = Ratio of GDC-0449 IC50 to compound IC50 for hedgehog signaling pathway in mouse NIH/3T3 cells by Gli1-luciferase reporter gene assay; assay type: cell-based
[17] = test system: Rattus norvegicus; test: as §4; assay type: ADME, organism-based; parameters: dose 1 mg/kg, route intravenous; conditions: in vivo; in short: as §2

MRT last [1]: 0.81 h
Cmax [2]: 1500 ng/mL
CL/F [3]: 23.9 mL/min/kg
AUC [4]: 1200 ng·h/mL
half-life [5]: 0.8 h
AUC [6]: 3800 ng·h/mL
Vd [7]: 0.9 L/kg
MRT last [8]: 2.4 h
Cmax [9]: 2100 ng/mL
bioavailability [10]: 63.6%
clearance [11]: 14.3 mL/min/kg
Vdss [12]: 2.9 L/kg
IC50 [13]: 1.3 nM
half-life [14]: 1.4 h
SMILES: Cc1ccc(CN2CCOCC2)cc1NC(=O)c1ccc(Nc2ncc(C)c(-c3cnn(C)c3)n2)cc1

IC50 [13]: 0.29 nM
SMILES: Cc1ccc(CN2C(C)(C)CC(=O)CC2(C)C)cc1NC(=O)c1ccc(Nc2ncc(C)c(-c3ccc(OC(F)(F)F)cc3)n2)cc1

IC50 [13]: 1.3 nM
SMILES: Cc1ccc(CN2CCN(C(=O)C3CC3)CC2)cc1NC(=O)c1ccc(Nc2ncc(C)c(-c3ccc(OC(F)(F)F)cc3)n2)cc1

IC50 [13]: 17.5 nM
SMILES: CCCN(C)Cc1ccc(C)c(NC(=O)c2ccc(Nc3ncc(C)c(-c4cnn(C)c4)n3)cc2)c1

IC50 [13]: 9.2 nM
SMILES: Cc1ccc(CN2CCCC2)cc1NC(=O)c1ccc(Nc2ncc(C)c(-c3cnn(C)c3)n2)cc1

IC50 [13]: 0.9 nM
SMILES: Cc1ccc(CNC(C)(C)C)cc1NC(=O)c1ccc(Nc2ncc(C)c(-c3ccc(OC(F)(F)F)cc3)n2)cc1

IC50 [13]: 2 nM
SMILES: Cc1ccc(CN2CCN(c3ccccc3)CC2)cc1NC(=O)c1ccc(Nc2ncc(C)c(-c3ccc(OC(F)(F)F)cc3)n2)cc1

IC50 [13]: 35.3 nM
SMILES: Cc1ccc(CN(C)CCCN(C)C)cc1NC(=O)c1ccc(Nc2ncc(C)c(-c3ccc(OC(F)(F)F)cc3)n2)cc1

IC50 [13]: 0.76 nM
SMILES: Cc1ccc(CN2C(C)(C)CCCC2(C)C)cc1NC(=O)c1ccc(Nc2ncc(C)c(-c3ccc(OC(F)(F)F)cc3)n2)cc1

IC50 [13]: 1.1 nM
SMILES: Cc1ccc(CNCCO)cc1NC(=O)c1ccc(Nc2ncc(C)c(-c3ccc(OC(F)(F)F)cc3)n2)cc1

IC50 [13]: 19.5 nM
SMILES: Cc1ccc(CN2CCC(N3CCCCC3)CC2)cc1NC(=O)c1ccc(Nc2ncc(C)c(-c3ccc(OC(F)(F)F)cc3)n2)cc1

IC50 [13]: 31.9 nM
SMILES: Cc1ccc(CN(CCO)CCO)cc1NC(=O)c1ccc(Nc2ncc(C)c(-c3cnn(C)c3)n2)cc1

IC50 [13]: 0.23 nM
SMILES: CCN(CC)Cc1ccc(C)c(NC(=O)c2ccc(Nc3ncc(C)c(-c4ccc(OC(F)(F)F)cc4)n3)cc2)c1

Further lines, the molecule ahead of its results:

SMILES: Cc1ccc(CN2CCOCC2)cc1NC(=O)c1ccc(Nc2ncc(C)c(-c3ccc(OC(F)(F)F)cc3)n2)cc1
MRT [15]: 4.1 h
Cmax [2]: 280 ng/mL
CL/F [3]: 32.8 mL/min/kg
Ratio IC50 [16]: 7
AUC [4]: 1300 ng·h/mL
half-life [5]: 7.2 h
AUC [6]: 2400 ng·h/mL
Vdss [17]: 7.4 L/kg
MRT last [8]: 6.6 h
Cmax [9]: 1200 ng/mL
bioavailability [10]: 46.3%
Vdss [12]: 16.3 L/kg
IC50 [13]: 0.53 nM
half-life [14]: 5.8 h

SMILES: Cc1ccc(CNC2CCCC2)cc1NC(=O)c1ccc(Nc2ncc(C)c(-c3ccc(OC(F)(F)F)cc3)n2)cc1
IC50 [13]: 1.6 nM

SMILES: Cc1ccc(CNC(C)(C)C)cc1NC(=O)c1ccc(Nc2ncc(C)c(-c3cnn(C)c3)n2)cc1
IC50 [13]: 18.1 nM

SMILES: Cc1ccc(CN(C)C(C)C)cc1NC(=O)c1ccc(Nc2ncc(C)c(-c3ccc(OC(F)(F)F)cc3)n2)cc1
IC50 [13]: 0.89 nM

SMILES: Cc1ccc(CN2CCNCC2)cc1NC(=O)c1ccc(Nc2ncc(C)c(-c3ccc(OC(F)(F)F)cc3)n2)cc1
IC50 [13]: 10.5 nM

SMILES: CCNCc1ccc(C)c(NC(=O)c2ccc(Nc3ncc(C)c(-c4ccc(OC(F)(F)F)cc4)n3)cc2)c1
IC50 [13]: 0.72 nM

SMILES: CCN1CCN(Cc2ccc(C)c(NC(=O)c3ccc(Nc4ncc(C)c(-c5ccc(OC(F)(F)F)cc5)n4)cc3)c2)CC1
IC50 [13]: 0.77 nM

SMILES: Cc1ccc(CN2CCNC(=O)C2)cc1NC(=O)c1ccc(Nc2ncc(C)c(-c3ccc(OC(F)(F)F)cc3)n2)cc1
IC50 [13]: 2 nM

SMILES: Cc1ccc(CN2CCCCC2)cc1NC(=O)c1ccc(Nc2ncc(C)c(-c3ccc(OC(F)(F)F)cc3)n2)cc1
Ratio IC50 [16]: 7
IC50 [13]: 1 nM

SMILES: CS(=O)(=O)c1ccc(C(=O)Nc2ccc(Cl)c(-c3ccccn3)c2)c(Cl)c1 [VISMODEGIB]
half-life [5]: 1.6 h
IC50 [13]: 7.2 nM

SMILES: Cc1ccc(CN2CC3CCN(C)C3C2)cc1NC(=O)c1ccc(Nc2ncc(C)c(-c3ccc(OC(F)(F)F)cc3)n2)cc1 (configuration not stated)
IC50 [13]: 10.5 nM
